Reference: ChEMBL document CHEMBL1152541, “Staurosporine tethered peptide ligands that target cAMP-dependent protein kinase (PKA): optimization and selectivity profiling” (Bioorg Med Chem, 2009)
Blank lines part the entries; values can stand above or below the compound they belong to. *1 amine or outer side, *2 acyl side, *3 side chain or, on linkers, in order; H or OH if unused. Where a SMILES comes first, the peptide text is derived from it. Bridges are numbered along the chain shown (N, C = ends). [ ]: non-standard residue; d: D form. The star is where a group is joined. Staurosporine = CO[C@@H]1[C@H](N(C)*)C[C@H]2O[C@]1(C)n1c3ccccc3c3c4c(c5c6ccccc6n2c5c31)C(=O)NC4; Suc = O=C(CCC(=O)[*:2])[*:1]; Dap = NC[C@H](N)C(=O)O; βAla = NCCC(=O)O

Columns and labels:
[1] = molecular target: Epidermal growth factor receptor (Homo sapiens) (UniProt P00533); experiment: Binding affinity to human EGFR at 500 nM by cell-based competition binding assay relative to control in presence of DTT
Outline: (§1)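 Commercial (Ambit) competitive kinase-binding panel of 90 kinases measured the binding profile. Run under reducing conditions of 7.5 mM DTT. Binding is expressed relative to control.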

[2] = molecular target: High affinity nerve growth factor receptor (Homo sapiens) (UniProt P04629); experiment: Binding affinity to human TRKA at 500 nM by cell-based competition binding assay relative to control in presence of DTT
[3] = molecular target: T1, Testis-specific serine/threonine-protein kinase 1 (Homo sapiens) (UniProt Q9BXA7); experiment: Binding affinity to human TSSK1 at 500 nM by cell-based competition binding assay relative to control in presence of DTT
T1 sequence (whole entry): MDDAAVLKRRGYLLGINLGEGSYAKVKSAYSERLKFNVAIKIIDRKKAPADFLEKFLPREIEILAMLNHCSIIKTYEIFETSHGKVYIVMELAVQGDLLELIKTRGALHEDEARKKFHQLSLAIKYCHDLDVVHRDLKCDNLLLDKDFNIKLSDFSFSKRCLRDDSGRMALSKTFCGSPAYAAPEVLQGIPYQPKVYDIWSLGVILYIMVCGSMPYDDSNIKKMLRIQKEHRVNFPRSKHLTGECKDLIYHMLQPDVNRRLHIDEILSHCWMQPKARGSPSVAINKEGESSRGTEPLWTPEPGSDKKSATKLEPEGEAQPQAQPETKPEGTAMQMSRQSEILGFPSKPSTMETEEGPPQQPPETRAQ

[4] = molecular target: Cyclin-dependent kinase 19 (Homo sapiens) (UniProt Q9BWU1); experiment: Binding affinity to human CDK11 at 500 nM by cell-based competition binding assay relative to control in presence of DTT
Cyclin-dependent kinase 19 (Homo sapiens), sequence (Q9BWU1 whole entry): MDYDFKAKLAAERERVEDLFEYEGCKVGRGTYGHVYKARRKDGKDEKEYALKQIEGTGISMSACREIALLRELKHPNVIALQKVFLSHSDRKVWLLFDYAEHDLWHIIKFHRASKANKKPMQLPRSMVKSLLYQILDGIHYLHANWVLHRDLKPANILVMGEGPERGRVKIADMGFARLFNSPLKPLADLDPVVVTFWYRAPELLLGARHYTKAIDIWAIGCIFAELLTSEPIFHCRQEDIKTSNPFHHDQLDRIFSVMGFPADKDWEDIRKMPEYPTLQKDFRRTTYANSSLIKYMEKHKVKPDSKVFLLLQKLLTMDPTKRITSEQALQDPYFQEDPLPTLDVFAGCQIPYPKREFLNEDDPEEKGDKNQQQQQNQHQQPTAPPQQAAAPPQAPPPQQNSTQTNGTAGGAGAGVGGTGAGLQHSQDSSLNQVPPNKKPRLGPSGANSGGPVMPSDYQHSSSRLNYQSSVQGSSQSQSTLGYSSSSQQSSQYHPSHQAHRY
Outline: (§2)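 Kinase binding profiling ran on a commercial (Ambit) competitive binding screen against a panel of 90 kinases. The screen used reducing conditions with 7.5 mM DTT. To withstand the DTT, the bivalent ligand was tested as its amide isostere, with the disulfide replaced. A staurosporine derivative carrying a 3 β-alanine linker was run as the reference compound.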

[5] = molecular target: Cyclin-dependent kinase 7 (Homo sapiens) (UniProt P50613); experiment: Binding affinity to human CDK7 at 500 nM by cell-based competition binding assay relative to control in presence of DTT; outline: as §1
Cyclin-dependent kinase 7 (Homo sapiens), sequence (P50613 whole entry): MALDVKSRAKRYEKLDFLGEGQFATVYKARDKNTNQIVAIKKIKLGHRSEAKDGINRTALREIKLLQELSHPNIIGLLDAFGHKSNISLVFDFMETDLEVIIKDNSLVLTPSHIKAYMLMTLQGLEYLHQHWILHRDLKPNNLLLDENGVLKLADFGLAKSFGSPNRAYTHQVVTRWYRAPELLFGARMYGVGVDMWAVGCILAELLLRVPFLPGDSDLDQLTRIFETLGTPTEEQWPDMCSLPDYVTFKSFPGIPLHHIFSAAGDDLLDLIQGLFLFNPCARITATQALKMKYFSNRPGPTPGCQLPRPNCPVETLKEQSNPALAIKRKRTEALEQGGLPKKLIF

[6] = molecular target: Receptor-type tyrosine-protein kinase FLT3 (Homo sapiens) (UniProt P36888); experiment: Binding affinity to human FLT3 at 500 nM by cell-based competition binding assay relative to control in presence of DTT; outline: as §1
Receptor-type tyrosine-protein kinase FLT3 (Homo sapiens), sequence (P36888 whole entry): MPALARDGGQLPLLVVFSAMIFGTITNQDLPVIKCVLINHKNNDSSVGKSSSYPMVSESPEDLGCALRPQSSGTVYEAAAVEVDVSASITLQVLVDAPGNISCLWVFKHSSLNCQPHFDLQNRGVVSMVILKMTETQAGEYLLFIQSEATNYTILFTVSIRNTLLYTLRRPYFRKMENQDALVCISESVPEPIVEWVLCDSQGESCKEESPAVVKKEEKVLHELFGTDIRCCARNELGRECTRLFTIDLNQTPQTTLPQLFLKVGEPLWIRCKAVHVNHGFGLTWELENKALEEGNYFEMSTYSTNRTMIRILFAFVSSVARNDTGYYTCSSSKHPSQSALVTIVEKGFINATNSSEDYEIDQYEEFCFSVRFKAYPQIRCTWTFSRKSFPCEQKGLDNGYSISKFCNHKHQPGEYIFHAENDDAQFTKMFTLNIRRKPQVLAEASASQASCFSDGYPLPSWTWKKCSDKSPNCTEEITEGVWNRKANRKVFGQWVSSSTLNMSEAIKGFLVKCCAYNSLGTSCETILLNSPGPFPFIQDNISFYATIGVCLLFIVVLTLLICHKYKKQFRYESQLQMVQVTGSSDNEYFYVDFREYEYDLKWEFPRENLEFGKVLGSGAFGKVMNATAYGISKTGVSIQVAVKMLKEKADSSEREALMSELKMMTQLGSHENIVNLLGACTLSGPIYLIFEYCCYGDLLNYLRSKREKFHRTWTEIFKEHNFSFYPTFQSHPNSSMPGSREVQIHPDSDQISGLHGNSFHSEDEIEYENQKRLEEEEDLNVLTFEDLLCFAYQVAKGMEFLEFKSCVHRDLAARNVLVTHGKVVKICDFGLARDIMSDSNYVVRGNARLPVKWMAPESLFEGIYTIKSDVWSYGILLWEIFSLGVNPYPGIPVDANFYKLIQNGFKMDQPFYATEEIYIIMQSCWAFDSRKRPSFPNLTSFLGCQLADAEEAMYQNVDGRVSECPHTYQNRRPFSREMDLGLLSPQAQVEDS

[7] = molecular target: Glycogen synthase kinase-3 beta (Homo sapiens) (UniProt P49841); experiment: Binding affinity to human GSK3-beta at 500 nM by cell-based competition binding assay relative to control in presence of DTT
Outline: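 Competition binding screen (Ambit) across a panel of 90 kinases, scoring test ligand displacement of each kinase's binding relative to control. The screen ran under reducing conditions with 7.5 mM DTT.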

[8] = molecular target: Dual specificity mitogen-activated protein kinase kinase 2 (Homo sapiens) (UniProt P36507); experiment: Binding affinity to human MEK2 at 500 nM by cell-based competition binding assay relative to control in presence of DTT
Dual specificity mitogen-activated protein kinase kinase 2 (Homo sapiens), sequence (P36507 whole entry): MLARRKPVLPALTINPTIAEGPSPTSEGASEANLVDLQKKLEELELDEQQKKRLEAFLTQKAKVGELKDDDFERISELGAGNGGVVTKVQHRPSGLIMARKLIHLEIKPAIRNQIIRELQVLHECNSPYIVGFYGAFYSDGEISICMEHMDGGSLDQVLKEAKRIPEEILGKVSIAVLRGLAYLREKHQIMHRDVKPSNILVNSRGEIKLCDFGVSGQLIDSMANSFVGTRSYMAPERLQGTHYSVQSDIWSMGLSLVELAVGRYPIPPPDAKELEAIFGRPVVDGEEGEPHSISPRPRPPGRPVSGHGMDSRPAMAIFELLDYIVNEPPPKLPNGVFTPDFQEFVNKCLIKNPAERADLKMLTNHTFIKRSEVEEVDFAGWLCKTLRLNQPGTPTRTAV

[9] = molecular target: Mitogen-activated protein kinase 14 (Homo sapiens) (UniProt Q16539); experiment: Binding affinity to human p38alpha at 500 nM by cell-based competition binding assay relative to control in presence of DTT
Mitogen-activated protein kinase 14 (Homo sapiens), sequence (Q16539 whole entry): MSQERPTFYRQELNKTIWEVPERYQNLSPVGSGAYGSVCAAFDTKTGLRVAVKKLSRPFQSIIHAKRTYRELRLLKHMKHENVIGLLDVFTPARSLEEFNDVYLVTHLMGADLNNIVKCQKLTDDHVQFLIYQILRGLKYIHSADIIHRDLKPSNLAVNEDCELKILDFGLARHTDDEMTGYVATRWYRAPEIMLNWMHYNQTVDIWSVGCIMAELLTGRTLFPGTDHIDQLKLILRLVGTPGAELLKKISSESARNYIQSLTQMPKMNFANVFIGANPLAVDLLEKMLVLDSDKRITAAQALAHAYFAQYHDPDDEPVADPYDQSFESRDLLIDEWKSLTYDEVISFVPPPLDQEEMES

[10] = molecular target: Serine/threonine-protein kinase PAK 1 (Homo sapiens) (UniProt Q13153); experiment: Binding affinity to human PAK1 at 500 nM by cell-based competition binding assay relative to control in presence of DTT
Serine/threonine-protein kinase PAK 1 (Homo sapiens), sequence (Q13153 whole entry): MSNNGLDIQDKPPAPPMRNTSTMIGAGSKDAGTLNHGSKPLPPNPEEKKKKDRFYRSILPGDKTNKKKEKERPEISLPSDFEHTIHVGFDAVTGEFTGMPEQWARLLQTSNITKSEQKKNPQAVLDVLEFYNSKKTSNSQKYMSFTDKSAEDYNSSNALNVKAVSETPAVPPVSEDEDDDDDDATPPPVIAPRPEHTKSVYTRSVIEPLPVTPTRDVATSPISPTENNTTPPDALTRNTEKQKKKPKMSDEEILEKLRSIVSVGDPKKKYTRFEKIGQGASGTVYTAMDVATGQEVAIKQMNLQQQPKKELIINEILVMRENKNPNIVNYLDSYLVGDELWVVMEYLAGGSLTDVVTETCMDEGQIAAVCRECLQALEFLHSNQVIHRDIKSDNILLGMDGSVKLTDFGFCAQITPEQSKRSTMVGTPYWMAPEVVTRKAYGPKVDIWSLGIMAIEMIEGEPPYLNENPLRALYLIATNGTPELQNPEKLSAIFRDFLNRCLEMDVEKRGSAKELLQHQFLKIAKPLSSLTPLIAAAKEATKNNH

[11] = molecular target: Serine/threonine-protein kinase PAK 4 (Homo sapiens) (UniProt O96013); experiment: Binding affinity to human PAK4 at 500 nM by cell-based competition binding assay relative to control in presence of DTT
Serine/threonine-protein kinase PAK 4 (Homo sapiens), sequence (O96013 whole entry, looked up): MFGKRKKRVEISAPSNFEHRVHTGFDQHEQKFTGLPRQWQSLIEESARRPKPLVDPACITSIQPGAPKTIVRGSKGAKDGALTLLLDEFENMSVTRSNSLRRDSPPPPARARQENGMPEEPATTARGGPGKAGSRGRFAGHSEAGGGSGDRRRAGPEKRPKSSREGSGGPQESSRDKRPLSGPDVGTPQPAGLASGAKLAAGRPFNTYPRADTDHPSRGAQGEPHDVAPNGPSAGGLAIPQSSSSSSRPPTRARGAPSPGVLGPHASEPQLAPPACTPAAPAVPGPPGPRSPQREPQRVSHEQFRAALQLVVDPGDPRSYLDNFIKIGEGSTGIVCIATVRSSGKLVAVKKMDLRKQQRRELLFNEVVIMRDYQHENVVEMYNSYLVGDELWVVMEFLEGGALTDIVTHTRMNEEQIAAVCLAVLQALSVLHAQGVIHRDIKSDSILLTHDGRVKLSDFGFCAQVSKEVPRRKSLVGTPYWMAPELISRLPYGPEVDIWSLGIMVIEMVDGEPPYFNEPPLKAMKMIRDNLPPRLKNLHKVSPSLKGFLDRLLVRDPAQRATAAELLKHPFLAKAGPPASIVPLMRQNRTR

[12] = molecular target: Receptor tyrosine-protein kinase erbB-2 (Homo sapiens) (UniProt P04626); experiment: Binding affinity to human ERBB2 at 200 nM by cell-based competition binding assay relative to control in presence of DTT; outline: as §1
[13] = molecular target: Phosphatidylinositol 4-phosphate 3-kinase C2 domain-containing subunit beta (Homo sapiens) (UniProt O00750); experiment: Binding affinity to human PIK3C2beta at 200 nM by cell-based competition binding assay relative to control in presence of DTT
[14] = molecular target: Tyrosine-protein kinase BTK (Homo sapiens) (UniProt Q06187); experiment: Binding affinity to human BTK at 50 nM by cell-based competition binding assay relative to control in presence of DTT; outline: as §2
Tyrosine-protein kinase BTK (Homo sapiens), sequence (Q06187 whole entry): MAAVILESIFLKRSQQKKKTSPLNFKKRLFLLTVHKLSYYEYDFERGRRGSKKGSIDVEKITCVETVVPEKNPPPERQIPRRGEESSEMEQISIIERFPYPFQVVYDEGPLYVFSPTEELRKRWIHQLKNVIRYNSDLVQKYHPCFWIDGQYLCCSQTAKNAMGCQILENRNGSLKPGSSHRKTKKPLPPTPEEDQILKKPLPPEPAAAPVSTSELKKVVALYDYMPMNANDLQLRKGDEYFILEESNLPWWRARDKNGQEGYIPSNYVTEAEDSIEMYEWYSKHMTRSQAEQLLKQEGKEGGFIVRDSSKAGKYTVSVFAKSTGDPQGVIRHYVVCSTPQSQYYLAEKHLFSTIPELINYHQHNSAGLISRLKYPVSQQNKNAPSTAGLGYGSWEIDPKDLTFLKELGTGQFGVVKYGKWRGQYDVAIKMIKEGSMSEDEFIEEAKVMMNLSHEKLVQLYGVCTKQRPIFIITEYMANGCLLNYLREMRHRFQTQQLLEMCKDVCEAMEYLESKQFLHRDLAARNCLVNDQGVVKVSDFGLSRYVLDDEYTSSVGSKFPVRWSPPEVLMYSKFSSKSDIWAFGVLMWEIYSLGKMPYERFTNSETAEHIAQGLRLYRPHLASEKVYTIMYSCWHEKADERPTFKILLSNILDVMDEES

[15] = molecular target: Cyclin-dependent kinase 19 (Homo sapiens) (UniProt Q9BWU1); experiment: Binding affinity to human CDK11 at 50 nM by cell-based competition binding assay relative to control in presence of DTT; outline: as §2
[16] = molecular target: Hepatocyte growth factor receptor (Homo sapiens) (UniProt P08581); experiment: Binding affinity to human MET at 50 nM by cell-based competition binding assay relative to control in presence of DTT
[17] = molecular target: Mitogen-activated protein kinase 14 (Homo sapiens) (UniProt Q16539); experiment: Binding affinity to human p38alpha at 50 nM by cell-based competition binding assay relative to control in presence of DTT
[18] = molecular target: Platelet-derived growth factor receptor beta (Homo sapiens) (UniProt P09619); experiment: Binding affinity to human PDGFRbeta at 50 nM by cell-based competition binding assay relative to control in presence of DTT
[19] = molecular target: Serine/threonine-protein kinase 32C (Homo sapiens) (UniProt Q86UX6); experiment: Binding affinity to human YANK3 at 50 nM by cell-based competition binding assay relative to control in presence of DTT
Serine/threonine-protein kinase 32C (Homo sapiens), sequence (Q86UX6 whole entry): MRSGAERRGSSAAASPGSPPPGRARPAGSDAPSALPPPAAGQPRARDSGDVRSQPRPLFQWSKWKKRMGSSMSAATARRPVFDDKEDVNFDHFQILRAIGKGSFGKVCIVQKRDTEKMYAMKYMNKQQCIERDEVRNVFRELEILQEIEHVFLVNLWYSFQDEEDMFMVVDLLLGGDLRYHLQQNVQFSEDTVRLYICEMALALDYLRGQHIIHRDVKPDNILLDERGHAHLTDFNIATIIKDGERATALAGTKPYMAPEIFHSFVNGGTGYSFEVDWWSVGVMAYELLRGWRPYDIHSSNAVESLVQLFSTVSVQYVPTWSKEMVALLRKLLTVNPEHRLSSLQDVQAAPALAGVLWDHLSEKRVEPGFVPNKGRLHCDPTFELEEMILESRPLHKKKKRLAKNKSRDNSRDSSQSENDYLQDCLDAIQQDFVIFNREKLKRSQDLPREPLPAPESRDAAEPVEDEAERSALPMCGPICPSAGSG

Activity [1]: 54% | Activity [2]: 13% | Activity [3]: 2.6% | Activity [4]: 61% | Activity [5]: 100% | Activity [6]: 0.35% | Activity [7]: 94% | Activity [8]: 86% | Activity [9]: 93% | Activity [10]: 4% | Activity [11]: 34%
SMILES: CO[C@@H]1[C@H](N(C)C(=O)CCC(=O)NCCC(=O)NCCC(=O)NCCC(N)=O)C[C@H]2O[C@]1(C)n1c3ccccc3c3c4c(c5c6ccccc6n2c5c31)C(=O)NC4

Activity [12]: 100% | Activity [13]: 100%
SMILES: CO[C@@H]1[C@H](N(C)C(=O)CCC(=O)NCCC(=O)NCCC(=O)NCCC(=O)NCCC(=O)NCCC(=O)NCCC(=O)NCCC(=O)N[C@H]2CSSC[C@@H](C(=O)NCC(N)=O)NC(=O)CNC(=O)[C@H](Cc3ccccc3)NC(=O)[C@H](C(C)C)NC(=O)[C@H](CCCNC(=N)N)NC(=O)[C@H](Cc3ccccc3)NC(=O)[C@H](C(C)C)NC2=O)C[C@H]2O[C@]1(C)n1c3ccccc3c3c4c(c5c6ccccc6n2c5c31)C(=O)NC4 ({Staurosporine-Suc-βAla-βAla-βAla-βAla-βAla-βAla-βAla}-CVFRVFGCG-NH2; disulfide 1-8)

Activity [14]: 98% | Activity [15]: 100% | Activity [16]: 100% | Activity [17]: 95% | Activity [18]: 23% | Activity [19]: 100%
SMILES: CO[C@@H]1[C@H](N(C)C(=O)CCC(=O)NCCC(=O)NCCC(=O)NCCC(=O)NCCC(=O)NCCC(=O)NCCC(=O)NCCC(=O)N[C@H]2CNC(=O)C[C@@H](C(N)=O)NC(=O)CNC(=O)[C@H](Cc3ccccc3)NC(=O)[C@H](C(C)C)NC(=O)[C@H](CCCNC(=N)N)NC(=O)[C@H](Cc3ccccc3)NC(=O)[C@H](C(C)C)NC2=O)C[C@H]2O[C@]1(C)n1c3ccccc3c3c4c(c5c6ccccc6n2c5c31)C(=O)NC4 ({Staurosporine-Suc-βAla-βAla-βAla-βAla-βAla-βAla-βAla}-[Dap]VFRVFGD-NH2; lactam 1-8)
